From ChEMBL document CHEMBL5247680, “Design, Synthesis, and Biological Activity of Thioguanine-Modified Pleuromutilin Derivatives” (ACS Med Chem Lett, 2023)
Values after ≈ are worked out from the molar mass of the structure shown. Active and inactive are the calls of the source. The rule behind the calls is not given here.

How the values were obtained:
Staphylococcus aureus [1] = assay: Selectivity ratio of MBC for antibacterial activity against Staphylococcus aureus to MIC for antibacterial activity against Staphylococcus aureus; format: functional
[2] = system: Staphylococcus epidermidis; assay: Selectivity ratio of MBC for antibacterial activity against Methicillin-sensitive Staphylococcus epidermidis […] to MIC for antibacterial activity against Methicillin-sensitive Staphylococcus epidermidis […]; format: functional
Staphylococcus aureus [3] = assay: Selectivity ratio of MBC for antibacterial activity against Methicillin-resistant Staphylococcus aureus ATCC 33591 to MIC for antibacterial activity against Methicillin-resistant Staphylococcus aureus ATCC 33591; format: functional
Staphylococcus aureus [4] = assay: Selectivity ratio of MBC for antibacterial activity against Methicillin-sensitive Staphylococcus aureus ATCC 29213 to MIC for antibacterial activity against Methicillin-sensitive Staphylococcus aureus ATCC 29213
Staphylococcus aureus [5] = assay: Antibacterial activity against Methicillin-resistant Staphylococcus aureus ATCC 43300 assessed as bacterial growth inhibition incubated for 20 to 24 hrs by microbroth serial dilution assay; format: functional; details: time 20-24 hrs
[6] = system: Staphylococcus epidermidis; assay: Antibacterial activity against Methicillin-sensitive Staphylococcus epidermidis ATCC 12228 assessed as bacterial growth inhibition incubated for 20 to 24 hrs by microbroth serial dilution assay; format: functional; details: time 20-24 hrs
[7] = system: Staphylococcus epidermidis; assay: Selectivity ratio of MBC for antibacterial activity against Methicillin-resistant Staphylococcus epidermidis ATCC 51625 to MIC for antibacterial activity against Methicillin-resistant Staphylococcus epidermidis ATCC 51625; format: functional
Staphylococcus aureus [8] = assay: Antibacterial activity against Staphylococcus aureus ATCC 25923 assessed as bacterial growth inhibition incubated for 20 to 24 hrs by microbroth serial dilution assay; format: functional; details: time 20-24 hrs
Staphylococcus aureus [9] = assay: Antibacterial activity against Methicillin-sensitive Staphylococcus aureus ATCC 29213 assessed as bacterial growth inhibition incubated for 20 to 24 hrs by microbroth serial dilution assay
Staphylococcus aureus [10] = assay: Antibacterial activity against Methicillin-resistant Staphylococcus aureus ATCC 33591 assessed as bacterial growth inhibition incubated for 20 to 24 hrs by microbroth serial dilution assay; format: functional; details: time 20-24 hrs
[11] = system: Staphylococcus epidermidis; assay: Antibacterial activity against Methicillin-resistant Staphylococcus epidermidis ATCC 51625 assessed as bacterial growth inhibition incubated for 20 to 24 hrs by microbroth serial dilution assay; format: functional; details: time 20-24 hrs
Staphylococcus aureus [12] = assay: Selectivity ratio of MBC for antibacterial activity against Methicillin-resistant Staphylococcus aureus ATCC 43300 to MIC for antibacterial activity against Methicillin-resistant Staphylococcus aureus ATCC 43300; format: functional
Staphylococcus aureus [13] = assay: Antibacterial activity against Methicillin-resistant Staphylococcus aureus ATCC 33591 assessed as bacterial growth inhibition at 1 to 2 times MIC measured upto 24 hrs by time kill assay; format: functional, organism-based
In short: (§1)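 MRSA ATCC 33591 time-kill curves at 1×, 2× and 4× MIC, with a tiamulin positive control and an untreated growth control. Viable counts were taken as CFU·mL⁻¹ at time points through incubation, including 2, 8 and 12 h.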

Staphylococcus aureus [14] = assay: Antibacterial activity against Methicillin-resistant Staphylococcus aureus ATCC 33591 assessed as bacterial bactericidal effect at 1 to 2 times MIC measured upto 24 hrs by time kill assay; format: functional, organism-based; in short: as §1
Staphylococcus aureus [15] = assay: In vivo Antibacterial activity against Methicillin-resistant Staphylococcus aureus in ICR mouse thigh infection model assessed as reduction in bacterial load at 40 mg/kg, IP by […]; format: functional
Staphylococcus aureus [16] = assay: Antibacterial activity against Methicillin-resistant Staphylococcus aureus ATCC 33591 assessed as bacterial colony inhibition at 1 to 2 times MIC measured upto 24 hrs by time kill assay; format: functional, organism-based; in short: as §1

| SMILES | Ratio (Staphylococcus aureus [1]) | Ratio [2] | Ratio (Staphylococcus aureus [3]) | Ratio (Staphylococcus aureus [4]) | MIC (Staphylococcus aureus [5]) | MIC [6] | Ratio [7] | MIC (Staphylococcus aureus [8]) | MIC (Staphylococcus aureus [9]) | MIC (Staphylococcus aureus [10]) | MIC [11] | Ratio (Staphylococcus aureus [12]) | Activity (Staphylococcus aureus [13]) | Activity (Staphylococcus aureus [14]) | Activity (Staphylococcus aureus [15]) | Activity (Staphylococcus aureus [16]) |
| --- | --- | --- | --- | --- | --- | --- | --- | --- | --- | --- | --- | --- | --- | --- | --- | --- |
| C=C[C@]1(C)C[C@@H](OC(=O)CSc2nc(NC(=O)CN3CCCC3)nc3[nH]cnc23)[C@@]2(C)C3C(=O)CC[C@@]3(CC[C@H]2C)[C@@H](C)[C@@H]1O (some centres undefined) | >4 | >4 | 4 | 4 | 1 µg/mL (≈ 1.57 µM) | 2 µg/mL (≈ 3.13 µM) | 4 | 2 µg/mL (≈ 3.13 µM) | 2 µg/mL (≈ 3.13 µM) | 2 µg/mL (≈ 3.13 µM) | 1 µg/mL (≈ 1.57 µM) |  |  |  |  |  |
| C=C[C@]1(C)C[C@@H](OC(=O)CSc2nc(N)nc3c2ncn3C(=O)OCC)[C@@]2(C)C3C(=O)CC[C@@]3(CC[C@H]2C)[C@@H](C)[C@@H]1O (some centres undefined) | 4 | >4 |  | >4 | 0.125 µg/mL (≈ 0.208 µM) | < 0.0078 µg/mL |  | 0.25 µg/mL (≈ 0.417 µM) | 0.125 µg/mL (≈ 0.208 µM) | 0.25 µg/mL (≈ 0.417 µM) | 0.25 µg/mL (≈ 0.417 µM) | >4 |  |  |  |  |
| C=C[C@]1(C)C[C@@H](OC(=O)CSc2nc(NC(=O)CN3CCOCC3)nc3[nH]cnc23)[C@@]2(C)C3C(=O)CC[C@@]3(CC[C@H]2C)[C@@H](C)[C@@H]1O (some centres undefined) |  | >4 | >4 | >4 | 1 µg/mL (≈ 1.53 µM) | 0.0156 µg/mL (≈ 0.0238 µM) |  | 0.5 µg/mL (≈ 0.764 µM) | 1 µg/mL (≈ 1.53 µM) | 1 µg/mL (≈ 1.53 µM) | 0.125 µg/mL (≈ 0.191 µM) | >4 |  |  |  |  |
| C=C[C@]1(C)C[C@@H](OC(=O)CSc2nc(N)nc3[nH]cnc23)[C@@]2(C)C3C(=O)CC[C@@]3(CC[C@H]2C)[C@@H](C)[C@@H]1O (some centres undefined) | >4 | >4 | 4 |  | 0.125 µg/mL (≈ 0.237 µM) | 0.125 µg/mL (≈ 0.237 µM) | 2 | 0.25 µg/mL (≈ 0.474 µM) | 0.125 µg/mL (≈ 0.237 µM) | 0.125 µg/mL (≈ 0.237 µM) | 0.125 µg/mL (≈ 0.237 µM) |  |  |  |  |  |
| C=C[C@]1(C)C[C@@H](OC(=O)CSc2nc(N)nc3c2ncn3C(=O)NCc2cccc(OC)c2)[C@@]2(C)C3C(=O)CC[C@@]3(CC[C@H]2C)[C@@H](C)[C@@H]1O (some centres undefined) | >4 | >4 | 4 | 4 | 0.125 µg/mL (≈ 0.181 µM) | 0.0156 µg/mL (≈ 0.0226 µM) | 2 | 0.125 µg/mL (≈ 0.181 µM) | 0.0625 µg/mL (≈ 0.0905 µM) | 0.125 µg/mL (≈ 0.181 µM) | 0.0625 µg/mL (≈ 0.0905 µM) |  |  |  |  |  |
| C=C[C@]1(C)C[C@@H](OC(=O)CSc2nc(N)nc3c2ncn3C(=O)Nc2ccc(F)cc2)[C@@]2(C)C3C(=O)CC[C@@]3(CC[C@H]2C)[C@@H](C)[C@@H]1O (some centres undefined) | >4 | >4 |  | 2 | 0.125 µg/mL (≈ 0.188 µM) | 0.0156 µg/mL (≈ 0.0235 µM) | 4 | 0.125 µg/mL (≈ 0.188 µM) | 0.25 µg/mL (≈ 0.376 µM) | 0.125 µg/mL (≈ 0.188 µM) | 0.125 µg/mL (≈ 0.188 µM) |  |  |  |  |  |
| C=C[C@]1(C)C[C@@H](OC(=O)CSc2nc(N)nc3c2ncn3C(=O)c2ccc(OC)cc2)[C@@]2(C)C3C(=O)CC[C@@]3(CC[C@H]2C)[C@@H](C)[C@@H]1O (some centres undefined) | >4 | >4 |  |  | 0.125 µg/mL (≈ 0.189 µM) | < 0.0078 µg/mL | 4 | 0.25 µg/mL (≈ 0.378 µM) | 0.5 µg/mL (≈ 0.755 µM) | 0.5 µg/mL (≈ 0.755 µM) | 0.25 µg/mL (≈ 0.378 µM) |  |  |  |  |  |
| C=C[C@]1(C)C[C@@H](OC(=O)CSCCN(CC)CC)[C@]2(C)[C@H](C)CC[C@]3(CCC(=O)[C@H]32)[C@@H](C)[C@@H]1O [TIAMULIN] | 4 | >4 |  | >4 | 2 µg/mL (≈ 4.05 µM) | 0.5 µg/mL (≈ 1.01 µM) |  | 2 µg/mL (≈ 4.05 µM) | 1 µg/mL (≈ 2.03 µM) | 1 µg/mL (≈ 2.03 µM) | 1 µg/mL (≈ 2.03 µM) |  | Active | inactive | 1 10^7CFU/g | Active |
| C=C[C@]1(C)C[C@@H](OC(=O)CSC(C)(C)CNC(=O)[C@H](N)C(C)C)[C@]2(C)[C@H](C)CC[C@]3(CCC(=O)[C@H]32)[C@@H](C)[C@@H]1O [VALNEMULIN] | 1 | >4 |  | >4 | 0.125 µg/mL (≈ 0.221 µM) | 2 µg/mL (≈ 3.54 µM) |  | 0.25 µg/mL (≈ 0.443 µM) | 0.125 µg/mL (≈ 0.221 µM) | 0.25 µg/mL (≈ 0.443 µM) | 0.125 µg/mL (≈ 0.221 µM) | 4 |  |  |  |  |
